According to ChEMBL document CHEMBL4425094, “Novel Benzo[a]quinolizidine Analogs Induce Cancer Cell Death through Paraptosis and Apoptosis” (J Med Chem, 2016):
Activity calls are given as the source filed them. The calls are words filed in the database; no cut-off is given here.

Columns and labels:
PC-3 [1] = assay: Cytotoxicity against human PC3 cells assessed as cell growth inhibition after 24 hrs by MTT assay; format: functional, cell-based; settings: PC-3, 24 h
Method in brief: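 Cells seeded 24 h in RPMI 1640 + 10% FBS. RWPE-1 was kept in K-SFM with bovine pituitary extract and EGF. Cells then exposed to compounds for 24 h at 37 °C, 5% CO2, with DMSO vehicle and docetaxel as positive control. MTT added for 4 h, absorbance read at 570 nm. Triplicate runs, IC50 reported as mean of three experiments.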

[2] = Toxicity in athymic Balb/c mouse assessed as body weight loss at 15 mg/kg, ip administered every 2 days for 18 days; format: organism-based; settings: in vivo
Method in brief: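 Male athymic BALB/c-nu mice bearing subcutaneous PC3M-luc-C6 xenografts, n = 5 per group. Dosing was 15 mg/kg i.p. every 2 days for 18 days versus placebo and docetaxel 15 mg/kg groups. Body weight was recorded over the treatment period.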

PC-3 [3] = assay: Induction of autophagy in human PC3 cells assessed as vacuole formation at 1 uM after 24 hrs in presence of PI3K inhibitor 3-MA by phase-contrast microscopic analysis; format: functional, cell-based
Method in brief: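 PC3 cells were pretreated with the autophagy inhibitor (3-MA or E64d), then exposed to 1 μM test agent for 24 h. Morphology was imaged by phase-contrast microscopy, and viability was read by MTT at 570 nm. Comparison was against agent-only cells.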

PC-3 [4] = assay: Induction of cell cycle arrest in human PC3 cells assessed as accumulation in G2 phase at 0.5 uM after 24 hrs by […]propidium iodide based flow cytometric analysis (reference value: 16.3 to 25 %); format: functional
PC-3 [5] = assay: Induction of endoplasmic reticulum derived cytoplasmic vacuole formation in human PC3 cells after 4 to 8 hrs by ER-tracker staining based fluorescence microscopy; format: functional, cell-based
Method in brief: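 PC3 cells incubated with vehicle or agent for 0, 4 or 8 h. They were then stained at 37 °C for 15 min with ER-Tracker (1:3000) plus 10 μg/mL Hoechst 33342, washed with PBS and imaged by fluorescence/confocal microscopy.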

[6] = molecular target: T1, Eukaryotic translation initiation factor 2-alpha kinase 3 (Homo sapiens) (UniProt Q9NZJ5); assay: Activation of PERK phosphorylation in human PC3 cells assessed as eIF2alpha phosphorylation after 24 hrs by Western blot analysis; format: cell-based
T1 sequence (whole entry): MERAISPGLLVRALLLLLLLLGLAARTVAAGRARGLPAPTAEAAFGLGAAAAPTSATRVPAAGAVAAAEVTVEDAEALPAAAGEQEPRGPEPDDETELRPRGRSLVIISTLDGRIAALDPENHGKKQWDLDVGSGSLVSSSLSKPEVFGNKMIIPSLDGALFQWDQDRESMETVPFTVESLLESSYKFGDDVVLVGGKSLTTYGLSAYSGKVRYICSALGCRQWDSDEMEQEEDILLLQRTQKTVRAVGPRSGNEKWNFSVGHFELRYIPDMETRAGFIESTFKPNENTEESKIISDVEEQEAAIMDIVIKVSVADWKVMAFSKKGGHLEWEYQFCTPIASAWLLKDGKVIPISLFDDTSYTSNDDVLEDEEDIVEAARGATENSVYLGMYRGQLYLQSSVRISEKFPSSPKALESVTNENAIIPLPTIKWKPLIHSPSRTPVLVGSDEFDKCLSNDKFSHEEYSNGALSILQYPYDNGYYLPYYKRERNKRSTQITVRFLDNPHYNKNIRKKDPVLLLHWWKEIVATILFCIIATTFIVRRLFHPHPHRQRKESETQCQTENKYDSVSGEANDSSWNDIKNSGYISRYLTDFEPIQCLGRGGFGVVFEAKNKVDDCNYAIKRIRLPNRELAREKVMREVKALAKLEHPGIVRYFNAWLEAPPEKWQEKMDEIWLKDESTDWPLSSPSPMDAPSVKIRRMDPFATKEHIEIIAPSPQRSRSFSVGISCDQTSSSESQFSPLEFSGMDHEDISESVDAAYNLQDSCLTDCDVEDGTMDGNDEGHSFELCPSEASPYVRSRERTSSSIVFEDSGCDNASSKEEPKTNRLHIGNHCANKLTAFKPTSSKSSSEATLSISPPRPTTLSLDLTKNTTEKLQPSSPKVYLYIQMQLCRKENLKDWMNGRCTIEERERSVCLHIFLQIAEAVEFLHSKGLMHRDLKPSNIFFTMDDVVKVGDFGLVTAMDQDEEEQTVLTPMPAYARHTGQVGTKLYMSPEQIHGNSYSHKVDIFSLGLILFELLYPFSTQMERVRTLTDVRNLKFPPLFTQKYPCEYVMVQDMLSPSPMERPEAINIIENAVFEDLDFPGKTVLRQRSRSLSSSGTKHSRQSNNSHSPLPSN
Method in brief: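 PC3 cells in RPMI 1640 with 10% FBS, treated with compound for timed intervals. DMSO vehicle control. Lysis in RIPA buffer, 40 μg protein per lane on SDS-PAGE, transfer to nitrocellulose. Primary antibodies overnight at 4 °C, HRP-secondary 45 min, ECL detection. GAPDH or β-actin used as loading control.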

PC-3 [7] = assay: Cytotoxicity against human PC3 cells transfected with LC3-targeting siRNA assessed as reduction in cell viability at 1 uM after 24 hrs by Western blot analysis; format: functional, cell-based
Method in brief: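 PC3 cells plated at 20−30% confluence and transfected 24 h later with 50 nM LC3-targeting or scramble siRNA. After 48 h, cells were exposed to 1 μM compound for a further 24 h. Read-out by Western blot and phase-contrast imaging.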

PC-3 [8] = assay: Induction of apoptosis in human PC3 cells assessed as viable cells at 0.5 uM after 24 hrs by Annexin V-FITC/propidium iodide based flow cytometric analysis (reference value: 95.4 %); format: functional; settings: PC-3, 24 h, read-out: Activity
Method in brief: (§1)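 PC3 cells exposed to 0.5, 1 or 2 μM for 24 h, then stained with Annexin V-FITC and PI and analyzed by FACSCalibur flow cytometry. Populations assigned as necrotic (Annexin V−/PI+), late apoptotic (double positive), normal (Annexin V−/PI−) and early apoptotic (Annexin V+/PI−). DMSO vehicle control.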

PC-3 [9] = assay: Induction of morphological changes in human PC3 cells incubated for 22 hrs after ER stress inhibitor 4-PBA exposure for 2 hrs by phase-contrast microscopic analysis; format: functional, cell-based
Method in brief: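 PC3 cells pretreated 2 h with 100 μM 4-PBA (ER stress inhibitor), then exposed to agent for a further 22 h. Morphology by phase-contrast microscopy; viability by MTT in parallel.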

PC-3M = assay: Antitumor activity against human PC3M-lluc-C6 cells xenografted in athymic Balb/c mouse assessed as decrease in tumor burden by measuring photon intensity at 15 mg/kg, ip measured on day 18 by bioluminescence method (reference value: 2.332 x 10^10 photons/s/cm2); format: functional
PC-3 [10] = assay: Induction of fusion of autophagosomes with lysosomes in human PC3 cells transfected with mRFP-GFP-LC3 at 1 uM after 8 hrs by fluorescence microscopic analysis; format: functional, cell-based
Method in brief: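 PC3 cells transfected with an mRFP-GFP-LC3 reporter plasmid, then treated 8 h with 1 μM test agent or 0.5 μM rapamycin (autophagy inducer). Imaged by confocal fluorescence microscopy: yellow puncta (overlapping red/green) scored as autophagosomes, red-only puncta as autolysosomes, since GFP is quenched in acidic lysosomes.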

PC-3 [11] = assay: Induction of apoptosis in human PC3 cells assessed as necrotic cells at 1 uM after 24 hrs by Annexin V-FITC/propidium iodide based flow cytometric analysis (reference value: 1.1 %); format: functional; method in brief: as §1

With `Cc1cc(C)cc(COc2cc3c(cc2OCc2cc(C)cc(C)c2)[C@@H]2C[C@H](O)C[C@@H](C)N2CC3)c1` (racemic) the IC50 (PC-3 [1]) was 660 nM, the Activity [2] was 16.3 g and the Activity (PC-3 [3]) was “inactive”. The Activity (PC-3 [4]) was 13.7 - 14.9%, the Activity (PC-3 [5]) was “Active” and the Activity [6] was “Active”. The Activity (PC-3 [7]) was “inactive”, the viability at 0.5 µM (PC-3 [8]) was 95.3% and the Activity (PC-3 [9]) was “inactive”. For the same compound, the Activity (PC-3M) was 1.766 ×10⁹ /s/cm2, the Activity (PC-3 [10]) was “inactive” and the Activity (PC-3 [11]) was 1.6%.
